Assay results reported in ChEMBL document CHEMBL4411311, “Exploration of novel macrocyclic dipeptide N-benzyl amides as proteasome inhibitors” (Eur J Med Chem, 2019).

Assays:
RPMI-8226 = test: Antiproliferative activity against human RPMI8226 cells after 72 hrs by MTS assay; type: functional, cell-based; settings: RPMI-8226, 72 h
Method in brief: (§1)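 Cells kept at 37 °C in humidified 5% CO₂. RPMI 8226 and MM.1S were grown in RPMI-1640 with 10% FBS plus penicillin/streptomycin. Seeding per well was 5 × 10³ (RPMI 8226), 3 × 10⁴ (MM.1S) or 8 × 10³ (MV-4-11). Cells were treated with DMSO vehicle or graded concentrations, then given MTS/PMS for 2-4 h at 37 °C. OD read at 490 nm minus 690 nm background. Growth inhibition = (A_control − A_sample)/A_control; IC50 from variable-slope sigmoidal nonlinear fit.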

MM1.S = test: Antiproliferative activity against human MM1S cells after 72 hrs by MTS assay; type: functional, cell-based; method in brief: as §1
[1] = molecular target: T1, Proteasome Macropain subunit MB1 (Homo sapiens) (UniProt P28074); test: Inhibition of human hepatic cell derived 20s constitutive proteasome beta5 chymotrypsin-like activity at 10 uM using Suc-WLA-AMC as substrate preincubated for 15 mins followed by substrate addition and measured after 60 mins by fluorescence assay relative to control
T1 sequence (whole entry): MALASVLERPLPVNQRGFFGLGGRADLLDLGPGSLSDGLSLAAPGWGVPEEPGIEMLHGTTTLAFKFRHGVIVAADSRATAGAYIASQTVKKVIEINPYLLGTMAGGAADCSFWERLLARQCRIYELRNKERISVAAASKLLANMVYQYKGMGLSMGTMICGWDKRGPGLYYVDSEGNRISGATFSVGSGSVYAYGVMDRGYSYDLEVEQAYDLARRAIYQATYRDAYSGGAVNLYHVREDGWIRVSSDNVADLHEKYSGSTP

[2] = molecular target: T2, Proteasome Macropain subunit MB1 (Homo sapiens, UniProt P28074); test: Inhibition of human hepatic cell derived 20s constitutive proteasome beta5 chymotrypsin-like activity using Suc-WLA-AMC as substrate preincubated for 15 mins followed by substrate addition and measured after 60 mins by fluorescence assay
T2 sequence (P28074 whole entry): T1 sequence (whole entry)

MV4-11 = test: Antiproliferative activity against human MV4-11 cells after 72 hrs by MTS assay; type: functional, cell-based; settings: MV4-11, 72 h; method in brief: as §1
[3] = Stability in human liver microsomes assessed as parent compound remaining at 1 uM measured after 30 mins by LC-MS/MS analysis; type: ADME, Microsome; settings: read-out: Stability
Method in brief: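 Test compound at […] incubated with human liver microsomes (1.0 mg/mL protein) in 0.1 M PBS pH 7.4 with 1 mM NADPH. Microsomes preincubated 5 min at 37 °C; reaction started by compound addition and sampled at 0, 10, 20 and 30 min. Stopped with ice-cold methanol containing internal standard, then centrifuged at 15000g for 10 min. Supernatant analysed by LC-MS; % remaining = analyte/IS peak-area ratio relative to 0 min.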

[4] = molecular target: T3, Proteasome subunit beta type-9 (Homo sapiens, UniProt P28065); test: Inhibition of human peripheral blood derived 20s immunoproteasome beta1 caspase-like activity using Suc-PAL-AMC as substrate preincubated for 15 mins followed by substrate addition and measured after 60 mins by fluorescence assay
T3 sequence (P28065 whole entry): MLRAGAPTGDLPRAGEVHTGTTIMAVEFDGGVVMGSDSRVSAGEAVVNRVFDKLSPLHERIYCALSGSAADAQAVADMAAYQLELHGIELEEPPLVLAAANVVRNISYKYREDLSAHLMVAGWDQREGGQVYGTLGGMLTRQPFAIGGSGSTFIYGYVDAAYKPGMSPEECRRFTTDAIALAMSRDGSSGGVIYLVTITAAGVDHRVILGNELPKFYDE

[5] = Inhibition of human peripheral blood derived 20s immunoproteasome beta2 trypsin-like activity using […] as substrate preincubated for 15 mins followed by substrate addition and measured after 60 mins by fluorescence assay
[6] = molecular target: T4, Proteasome subunit beta type-8 (Homo sapiens, UniProt P28062); test: Inhibition of human peripheral blood derived 20s immunoproteasome beta5 chymotrypsin-like activity using […] as substrate preincubated for 15 mins followed by substrate addition and measured after 60 mins by fluorescence assay
T4 sequence (P28062 whole entry): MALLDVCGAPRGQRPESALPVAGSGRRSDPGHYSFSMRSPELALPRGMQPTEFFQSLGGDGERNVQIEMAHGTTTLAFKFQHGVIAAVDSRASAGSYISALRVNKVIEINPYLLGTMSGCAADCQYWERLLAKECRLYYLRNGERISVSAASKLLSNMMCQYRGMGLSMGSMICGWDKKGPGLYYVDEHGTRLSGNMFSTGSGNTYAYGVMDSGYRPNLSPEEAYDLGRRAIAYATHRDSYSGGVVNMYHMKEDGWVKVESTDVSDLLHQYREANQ

Structure (SMILES)	IC50 (RPMI-8226) [nM]	IC50 (MM1.S) [nM]	inhibition [1] [%]	IC50 [2] [nM]	IC50 (MV4-11) [nM]	remaining at 0.5 h, 1 µM [3] [%]	IC50 [4] [nM]	IC50 [5] [nM]	IC50 [6] [nM]
CC(C)C[C@H](NC(=O)[C@H](CCc1ccccc1)NC(=O)CN1CCOCC1)C(=O)N[C@@H](Cc1ccccc1)C(=O)N[C@@H](CC(C)C)C(=O)[C@@]1(C)CO1 [CARFILZOMIB]	2	< 1	–	–	–	–	–	–	–
COC[C@@H]1NC(=O)c2ccccc2OCCCCCCOC[C@@H](C(=O)NCc2ccccc2Cl)NC1=O	–	–	34	–	–	–	–	–	–
Cc1ccc(CNC(=O)[C@@H]2Cc3cn(c4ccccc34)CCCCCn3ccnc3C(=O)N[C@@H](CC(=O)NCC(C)(C)C)C(=O)N2)cc1	59	17	–	26	52	–	–	–	–
O=C1N[C@@H](CCc2ccccc2)C(=O)N[C@H](C(=O)NCc2ccccc2Cl)COCCCCCCOc2ccccc21	–	–	36.7	–	–	–	–	–	–
Cc1ccc(CNC(=O)[C@@H]2COCCCCCCOc3ccccc3C(=O)N[C@@H](CC(=O)NCC(C)(C)C)C(=O)N2)cc1	175	37	–	67	76	–	–	–	–
Cc1ccc(CNC(=O)[C@H]2NC(=O)[C@H](CC(=O)NCC(C)(C)C)NC(=O)c3nccn3CCCCCCCO[C@H]2C)cc1	27	220	–	50	208	–	–	–	–
Cc1ccc(CNC(=O)[C@@H]2COCCCCCCOc3ccccc3C(=O)N[C@@H](CCc3ccccc3)C(=O)N2)cc1	–	–	38.4	–	–	–	–	–	–
CCCCCCOC[C@H](NC(=O)[C@H](CC(=O)NCC(C)(C)C)NC(=O)c1cnn(C)c1CCC)C(=O)NCc1ccc(C)cc1	97	64	–	9	73	< 5	–	–	–
CC(C)(C)CNC(=O)C[C@@H]1NC(=O)c2ccccc2OCCCCCCOC[C@@H](C(=O)NCc2ccccc2Cl)NC1=O	301	343	–	127	718	–	–	–	–
Cc1ccc(CNC(=O)[C@@H]2COCCCCCCCc3c(cnn3C)C(=O)N[C@@H](CC(=O)NCC(C)(C)C)C(=O)N2)cc1	18	15	–	29	21	≥ 66	> 10000	> 10000	35
Cc1ccc(CNC(=O)[C@@H]2COCCCCCCOc3c(cnn3C)C(=O)N[C@@H](CC(=O)NCC(C)(C)C)C(=O)N2)cc1	58	23	–	30	55	–	–	–	–
Cc1ccc(CNC(=O)[C@@H]2COCCCCCCCn3ccnc3C(=O)N[C@@H](CC(=O)NCC(C)(C)C)C(=O)N2)cc1	15	6	–	34	12	< 20	> 10000	> 10000	19
CC(C)(C)CNC(=O)C[C@@H]1NC(=O)c2ccccc2OCCCCCCOC[C@@H](C(=O)NCc2ccccc2)NC1=O	–	–	–	660	–	–	–	–	–
CC(C)C[C@H](NC(=O)[C@H](Cc1ccccc1)NC(=O)c1cnccn1)B(O)O [BORTEZOMIB]	–	–	–	–	–	–	–	517	–
